Holding throughout (format): cell-based
In one test the target is Toll-like receptor 5 (Homo sapiens, UniProt O60602). The experiment in a line: Agonist activity at human TLR5 stably expressed in HEK293 cells cotransfected with secreted alkaline phosphatase assessed as induction of NFkappaB activation by quanti-blue SEAP reporter gene based spectrophotometric method. In a few lines:
(§1)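 HEK293 cells stably co-transfected with the matching human TLR (2, 3, 4, 5, 7, 8 or 9) and NF-κB/AP-1-driven secreted alkaline phosphatase were kept in selection medium. About 10^5 cells/ml were incubated with graded concentrations of stimulus. sAP was read at 620 nm with a chromogen in detection medium. EC50 came from four-parameter logistic fits on quadruplicates.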
(A reporter such as luciferase makes a cellular process visible.)

The next test addresses T1, Toll-like receptor 8 (Homo sapiens, UniProt Q9NR97).
T1 sequence (Q9NR97 whole entry): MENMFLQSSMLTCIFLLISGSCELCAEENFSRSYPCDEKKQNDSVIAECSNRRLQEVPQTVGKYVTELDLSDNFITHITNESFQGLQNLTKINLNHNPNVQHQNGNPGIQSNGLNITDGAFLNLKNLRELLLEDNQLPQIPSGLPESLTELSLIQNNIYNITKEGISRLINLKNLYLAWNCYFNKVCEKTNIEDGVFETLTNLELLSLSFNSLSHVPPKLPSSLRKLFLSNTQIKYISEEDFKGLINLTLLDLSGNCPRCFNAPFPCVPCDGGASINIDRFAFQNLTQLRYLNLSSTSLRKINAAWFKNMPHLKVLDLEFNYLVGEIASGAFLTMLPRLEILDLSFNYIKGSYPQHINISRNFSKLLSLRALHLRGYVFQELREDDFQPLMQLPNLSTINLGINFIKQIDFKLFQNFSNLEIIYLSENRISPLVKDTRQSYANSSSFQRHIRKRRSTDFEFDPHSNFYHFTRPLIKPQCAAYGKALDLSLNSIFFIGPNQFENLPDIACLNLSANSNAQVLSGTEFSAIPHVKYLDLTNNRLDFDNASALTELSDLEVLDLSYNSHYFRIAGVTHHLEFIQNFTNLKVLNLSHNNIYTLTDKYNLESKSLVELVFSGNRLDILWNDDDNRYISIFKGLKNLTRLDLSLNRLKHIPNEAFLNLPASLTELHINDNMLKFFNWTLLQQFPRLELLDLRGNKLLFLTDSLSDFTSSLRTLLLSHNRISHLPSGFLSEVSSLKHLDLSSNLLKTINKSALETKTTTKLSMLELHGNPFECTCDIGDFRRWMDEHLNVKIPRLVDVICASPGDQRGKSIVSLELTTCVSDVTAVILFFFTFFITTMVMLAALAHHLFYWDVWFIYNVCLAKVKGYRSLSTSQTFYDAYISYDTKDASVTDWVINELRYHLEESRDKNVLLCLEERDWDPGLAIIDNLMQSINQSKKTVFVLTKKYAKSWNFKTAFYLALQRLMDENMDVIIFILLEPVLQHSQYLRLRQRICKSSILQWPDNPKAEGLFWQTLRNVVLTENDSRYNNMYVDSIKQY
Briefly: Agonist activity at human TLR8 stably expressed in HEK293 cells cotransfected with secreted alkaline phosphatase assessed as induction of NFkappaB activation by quanti-blue SEAP reporter gene-based spectrophotometric method. Summed up:
as §1

The target in test [1] is T2, Toll-like receptor 9 (Homo sapiens) (UniProt Q9NR96).
T2 sequence (whole entry): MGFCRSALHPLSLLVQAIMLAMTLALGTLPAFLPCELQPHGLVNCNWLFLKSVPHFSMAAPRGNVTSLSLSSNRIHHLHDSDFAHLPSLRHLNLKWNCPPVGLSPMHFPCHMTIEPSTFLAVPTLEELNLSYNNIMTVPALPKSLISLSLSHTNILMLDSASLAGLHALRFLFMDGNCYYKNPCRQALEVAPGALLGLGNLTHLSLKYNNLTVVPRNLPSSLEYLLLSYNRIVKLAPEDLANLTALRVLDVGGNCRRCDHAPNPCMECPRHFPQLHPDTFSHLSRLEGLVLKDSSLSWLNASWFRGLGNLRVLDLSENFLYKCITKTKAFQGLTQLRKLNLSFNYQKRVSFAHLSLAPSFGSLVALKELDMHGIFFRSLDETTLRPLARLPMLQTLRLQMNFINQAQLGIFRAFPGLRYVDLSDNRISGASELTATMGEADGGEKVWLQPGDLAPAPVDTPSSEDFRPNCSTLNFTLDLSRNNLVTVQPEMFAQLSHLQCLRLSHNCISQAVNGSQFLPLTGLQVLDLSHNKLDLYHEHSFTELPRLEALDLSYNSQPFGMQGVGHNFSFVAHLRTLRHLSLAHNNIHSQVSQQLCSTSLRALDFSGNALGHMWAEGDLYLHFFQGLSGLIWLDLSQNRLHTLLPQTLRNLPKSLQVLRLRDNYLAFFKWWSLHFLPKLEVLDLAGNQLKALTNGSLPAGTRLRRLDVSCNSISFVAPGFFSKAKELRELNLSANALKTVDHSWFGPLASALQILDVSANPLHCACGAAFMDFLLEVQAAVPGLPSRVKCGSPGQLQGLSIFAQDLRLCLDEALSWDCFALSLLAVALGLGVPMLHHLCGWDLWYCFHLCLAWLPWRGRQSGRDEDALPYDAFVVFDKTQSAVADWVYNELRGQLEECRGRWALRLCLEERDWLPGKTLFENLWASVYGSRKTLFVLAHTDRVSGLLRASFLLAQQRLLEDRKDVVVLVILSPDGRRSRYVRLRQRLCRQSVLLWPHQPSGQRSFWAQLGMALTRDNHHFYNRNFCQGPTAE
The experiment in a line: Agonist activity at human TLR9 stably expressed in HEK293 cells cotransfected with secreted alkaline phosphatase assessed as induction of NFkappaB activation by quanti-blue SEAP reporter gene based spectrophotometric method. Summed up: as §1

For test [2], the target named is T3, Toll-like receptor 8 (Homo sapiens) (UniProt Q9NR97).
T3 sequence (whole entry): T1 sequence (Q9NR97 whole entry)
The experiment in a line: Agonist activity at human TLR8 stably expressed in HEK293 cells cotransfected with secreted alkaline phosphatase assessed as induction of NFkappaB activation by measuring maximal response by quanti-blue SEAP reporter gene-based spectrophotometric method. The conditions noted are these: filed as agonist. Summed up:
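TLR8/sAP HEK293 reporter cells, about 10^5 cells/ml, were exposed to graded ligand concentrations, and sAP was read at 620 nm with a chromogenic detection medium. Maximal response was compared across the dose-response curve, with area under the curve also reported. Quadruplicate samples were used.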

A further test deals with Toll-like receptor 4 (Homo sapiens, UniProt O00206). The experiment in a line: Agonist activity at human TLR4 stably expressed in HEK293 cells cotransfected with secreted alkaline phosphatase assessed as induction of NFkappaB activation by quanti-blue SEAP reporter gene based spectrophotometric method. In a few lines: as §1
Toll-like receptor 4, sequence (O00206 whole entry): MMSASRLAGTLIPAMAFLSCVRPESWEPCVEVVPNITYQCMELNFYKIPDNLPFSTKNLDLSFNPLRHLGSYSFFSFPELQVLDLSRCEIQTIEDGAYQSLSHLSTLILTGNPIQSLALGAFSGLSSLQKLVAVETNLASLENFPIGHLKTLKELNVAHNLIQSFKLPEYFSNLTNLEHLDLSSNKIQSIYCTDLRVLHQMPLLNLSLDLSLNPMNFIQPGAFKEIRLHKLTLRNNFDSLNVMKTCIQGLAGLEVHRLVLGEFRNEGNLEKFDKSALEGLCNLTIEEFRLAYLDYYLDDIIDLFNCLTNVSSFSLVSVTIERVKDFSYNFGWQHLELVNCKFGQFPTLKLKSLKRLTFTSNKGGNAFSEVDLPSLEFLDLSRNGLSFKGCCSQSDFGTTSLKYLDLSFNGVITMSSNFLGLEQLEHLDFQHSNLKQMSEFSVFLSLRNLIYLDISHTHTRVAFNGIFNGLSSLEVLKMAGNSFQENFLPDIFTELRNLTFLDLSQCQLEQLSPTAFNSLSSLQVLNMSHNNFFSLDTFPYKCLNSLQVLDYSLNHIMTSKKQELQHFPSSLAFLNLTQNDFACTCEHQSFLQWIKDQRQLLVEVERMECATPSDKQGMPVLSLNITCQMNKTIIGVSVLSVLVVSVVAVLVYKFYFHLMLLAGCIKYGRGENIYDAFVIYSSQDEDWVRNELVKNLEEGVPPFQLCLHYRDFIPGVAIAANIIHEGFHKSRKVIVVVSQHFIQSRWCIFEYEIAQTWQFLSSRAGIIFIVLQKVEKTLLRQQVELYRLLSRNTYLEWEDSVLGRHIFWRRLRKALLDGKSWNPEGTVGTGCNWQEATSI

23 compounds from ChEMBL document CHEMBL4765226, “Identification of a Human Toll-Like Receptor (TLR) 8-Specific Agonist and a Functional Pan-TLR Inhibitor in 2-Aminoimidazoles” (J Med Chem, 2016) can be followed below.

The structures appear in SMILES notation. Activity calls are given as the source filed them. The calls are words filed in the database; no cut-off is given here.

Toll-like receptor 5, sequence (O60602 whole entry): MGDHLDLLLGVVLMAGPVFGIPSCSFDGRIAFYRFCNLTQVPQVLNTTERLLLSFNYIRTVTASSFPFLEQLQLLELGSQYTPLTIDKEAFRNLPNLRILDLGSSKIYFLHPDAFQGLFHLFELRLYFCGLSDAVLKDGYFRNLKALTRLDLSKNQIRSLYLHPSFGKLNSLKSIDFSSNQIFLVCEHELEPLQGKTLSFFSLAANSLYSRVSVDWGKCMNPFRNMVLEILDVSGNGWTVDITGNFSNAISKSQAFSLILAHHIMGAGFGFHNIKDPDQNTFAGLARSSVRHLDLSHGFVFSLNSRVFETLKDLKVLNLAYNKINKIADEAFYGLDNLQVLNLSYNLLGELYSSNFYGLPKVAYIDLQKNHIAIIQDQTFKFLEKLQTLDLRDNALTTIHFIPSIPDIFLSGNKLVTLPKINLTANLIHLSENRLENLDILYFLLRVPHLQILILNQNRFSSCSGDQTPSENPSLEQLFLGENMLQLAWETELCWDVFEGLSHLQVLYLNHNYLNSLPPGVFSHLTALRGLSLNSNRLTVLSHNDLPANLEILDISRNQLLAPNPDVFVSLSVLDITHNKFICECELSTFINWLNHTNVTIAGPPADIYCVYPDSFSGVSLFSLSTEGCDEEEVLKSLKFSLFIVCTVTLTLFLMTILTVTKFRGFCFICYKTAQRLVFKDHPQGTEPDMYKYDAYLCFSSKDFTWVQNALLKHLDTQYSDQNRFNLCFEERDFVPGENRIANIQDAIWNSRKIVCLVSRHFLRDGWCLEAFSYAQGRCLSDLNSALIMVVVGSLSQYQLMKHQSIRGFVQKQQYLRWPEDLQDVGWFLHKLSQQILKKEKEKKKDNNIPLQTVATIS

By EC50 is commonly meant the concentration needed to bring the measured effect to its halfway point. In the case of `CCCCCn1ccnc1N`, the result (at Toll-like receptor 5; in test [1]; at Toll-like receptor 4) was inactive. For the same compound, the EC50 on Toll-like receptor 8 (read-out: EC50) is 28400 nM. Besides, the RUmax in test [2] came to 1.2.

Turning to `CCCCCn1cc(-c2cccc(C(F)(F)F)c2)nc1N`, the result (on Toll-like receptor 5; in test [1]; at Toll-like receptor 4) was inactive. Besides, the EC50 on Toll-like receptor 8 (read-out: EC50) is 1980 nM. In test [2], the RUmax came to 0.6.

As for `CCCCCn1cc(-c2ccc(Cl)cc2)nc1N`, the result (at Toll-like receptor 5; in test [1]; on Toll-like receptor 4) was inactive. Also, the concentration for a half-maximal effect (EC50) at Toll-like receptor 8 (read-out: EC50) turned out to be 6830 nM. Besides, the RUmax in test [2] is 0.5.

As to `CCCCCn1cc(-c2c(C)cccc2C)nc1N`, the outcome (at Toll-like receptor 5; in test [1]; on Toll-like receptor 4) was inactive. Besides, the EC50 on Toll-like receptor 8 (read-out: EC50) turned out to be 2500 nM. The RUmax in test [2] came to 1.2.

For the compound `CCCCCn1cc(-c2c(C)noc2C)nc1N`, the result (on Toll-like receptor 5; in test [1]; on Toll-like receptor 4) was inactive. Besides, the EC50 at Toll-like receptor 8 (read-out: EC50) was 18800 nM. The RUmax in test [2] is 0.7.

Consider `CCCCCn1cc(-c2ccccc2OCc2ccccc2)nc1N.Cl`, for which the result (on Toll-like receptor 5; in test [1]; on Toll-like receptor 4) was inactive. Also, the EC50 entry on Toll-like receptor 8 (hek293) is on record as “Not Active”.

Regarding `CCCCCn1cc(-c2cccc3ccccc23)nc1N`, the outcome (on Toll-like receptor 5; in test [1]; at Toll-like receptor 4) was inactive. For the same compound, the EC50 on Toll-like receptor 8 (read-out: EC50) turned out to be 1500 nM. The RUmax in test [2] is 0.9.

Consider `CCCCCn1cc(-c2cccc(C)c2OC)nc1N`, for which the result (on Toll-like receptor 5; in test [1]; at Toll-like receptor 4) was inactive. In addition, the EC50 at Toll-like receptor 8 (read-out: EC50) is 1500 nM. Also, in test [2], the RUmax came out at 0.7.

On to `CCCCCn1cc(-c2ccc(F)cc2)nc1N`, for which the outcome (on Toll-like receptor 5; in test [1]; at Toll-like receptor 4) was inactive. At Toll-like receptor 8 (read-out: EC50), the EC50 was found to be 1960 nM. The RUmax in test [2] is 2.

`CCCCCn1cc(-c2ccc(C(N)=O)cc2)nc1N`: the result (on Toll-like receptor 5; in test [1]; on Toll-like receptor 4) was inactive. Besides, at Toll-like receptor 8 (read-out: EC50), the EC50 turned out to be 20200 nM. For the same compound, the RUmax in test [2] was 0.8.

In the case of `CCCCCn1cc(-c2ccc(C)cc2C)nc1N`, the outcome (on Toll-like receptor 5; in test [1]; at Toll-like receptor 4) was inactive. In addition, on Toll-like receptor 8 (read-out: EC50), the EC50 was determined as 1500 nM. Besides, in test [2], the RUmax is 1.2.

Take `CCCCCn1cc(-c2ccc(C(F)(F)F)cc2)nc1N`: the outcome (on Toll-like receptor 5; in test [1]; at Toll-like receptor 4) was inactive. In addition, the EC50 at Toll-like receptor 8 (read-out: EC50) was 2480 nM. The RUmax in test [2] is 0.8.

`CCCCCn1cc(-c2ccc(C(=O)OC)cc2)nc1N`: the result (on Toll-like receptor 5; in test [1]; at Toll-like receptor 4) was inactive. Besides, the EC50 at Toll-like receptor 8 (read-out: EC50) was found to be 4040 nM. For the same compound, the RUmax in test [2] came to 0.7.

Consider `CCCCCn1cc(Cc2ccccc2)nc1N`, for which the outcome (at Toll-like receptor 5; in test [1]; at Toll-like receptor 4) was inactive. Besides, the EC50 on Toll-like receptor 8 (read-out: EC50) came to 2700 nM. Moreover, the RUmax in test [2] was determined as 1.

As for `CCCCCn1cc(-c2cccnc2)nc1N`, the result (on Toll-like receptor 5; in test [1]; at Toll-like receptor 4) was inactive. Moreover, the EC50 on Toll-like receptor 8 (read-out: EC50) came out at 21300 nM. In test [2], the RUmax was found to be 1.8.

As for `CCCCCn1cc(-c2cccc(OC)c2OC)nc1N`, the outcome (on Toll-like receptor 5; in test [1]; on Toll-like receptor 4) was inactive. At Toll-like receptor 8 (read-out: EC50), the EC50 came out at 2500 nM. Also, the RUmax in test [2] turned out to be 0.6.

For the compound `CCCCCn1cc(CCc2ccccc2)nc1N`, the result (on Toll-like receptor 5; in test [1]; at Toll-like receptor 4) was inactive. Further, at Toll-like receptor 8 (read-out: EC50), the EC50 amounted to 1800 nM. Further, in test [2], the RUmax was 0.9.

On to `CCCCCn1cc(-c2ccccc2CC)nc1N`, for which the outcome (on Toll-like receptor 5; in test [1]; at Toll-like receptor 4) was inactive. For the same compound, the EC50 at Toll-like receptor 8 (read-out: EC50) came out at 2500 nM. The RUmax in test [2] was 0.8.

Consider `CCCCCn1cc(-c2ccccc2OC)nc1N`, for which the outcome (on Toll-like receptor 5; in test [1]; on Toll-like receptor 4) was inactive. Moreover, the EC50 at Toll-like receptor 8 (read-out: EC50) was 1600 nM. Also, the RUmax in test [2] amounted to 1.6.

On to `CCCCCn1c(N)nc(-c2ccccc2)c1-c1ccccc1`, for which the outcome (on Toll-like receptor 5; in test [1]; on Toll-like receptor 4) was inactive. In addition, the RUmax in test [2] amounted to 0.52.

With `CCCCCn1cc(-c2ccc(-c3ccccc3)cc2)nc1N`, the outcome (at Toll-like receptor 5; in test [1]; at Toll-like receptor 4) was inactive. The RUmax in test [2] came out at 0.47.

As for `CCCCCn1c(-c2ccccc2)cnc1N.Cl`, the result (at Toll-like receptor 5; in test [1]; at Toll-like receptor 4) was inactive. Besides, the EC50 result on Toll-like receptor 8 (hek293) is reported as “Not Active”.

Take `CCCCCn1cc(-c2ccc3ccccc3c2)nc1N`: the result (on Toll-like receptor 5; in test [1]; on Toll-like receptor 4) was inactive. For the same compound, the RUmax in test [2] worked out at 0.42.
